The source of these data is ChEMBL document CHEMBL4020840, “Synthesis and Biological Evaluation of Selenium-Containing 4-Anilinoquinazoline Derivatives as Novel Antimitotic Agents” (J Med Chem, 2018).

Each structure is given as a SMILES string.

In one assay the test system is A549. Briefly: Growth inhibition of human A549 cells after 48 hrs by MTT assay. It is filed as functional, cell-based. Conditions: A549, 48 h.
Another assay relates to HCT-116. Briefly: Growth inhibition of human HCT116 cells after 48 hrs by MTT assay. It is filed as functional, cell-based. Particulars: HCT-116, 48 h. The method in brief: (§1)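 MTT assay: log-phase cells plated at 5 × 10³/well for 24 h, then exposed to a range of test concentrations for 48 h. MTT (5 mg/mL) added for 4 h, formazan dissolved in DMSO, absorbance read at 570 nm. IC50 is the concentration giving 50% growth inhibition, from dose-response curves; at least three independent experiments, mean ± SE.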
(Formazan colour is commonly taken as a measure of viable cells.)

A further assay deals with HepG2. The assay can be described thus: Growth inhibition of human HepG2 cells after 48 hrs by MTT assay. It is filed as functional, cell-based. Particulars: HepG2, 48 h. The method in brief:
as §1

The next assay concerns MDA-MB-231. Briefly: Growth inhibition of human MDA-MB-231 cells after 48 hrs by MTT assay. It is filed as functional, cell-based. Conditions: MDA-MB-231, 48 h. The method in brief: as §1
The next assay concerns LoVo. Briefly: Growth inhibition of human LoVo cells after 48 hrs by MTT assay. Format: functional, cell-based. The method in brief: as §1
The subject of the next assay is RKO. The assay can be described thus: Growth inhibition of human RKO cells after 48 hrs by MTT assay. It is filed as functional, cell-based. The method in brief:
as §1

The subject of another assay is A549/CDDP. The assay can be described thus: Growth inhibition of human A549/CDDP cells after 48 hrs by MTT assay. It is filed as functional, cell-based. The method in brief:
as §1

Assay [1] in a line: Growth inhibition of human HepG2/DOX cells after 48 hrs by MTT assay. It is filed as functional, cell-based. The method in brief:
as §1

Assay [2] can be described thus: Resistance factor, ratio of IC50 for human A549/CDDP cells to IC50 for human A549 cells. It is filed as functional. The method in brief: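 MTT assay: log-phase cells were seeded at 5 × 10³/well for 24 h, then exposed to a concentration series for 48 h. MTT (5 mg/mL) was added for 4 h, formazan was dissolved in DMSO, and A570 was read. IC50 values came from dose–response curves of at least three independent experiments. Resistance factor = IC50 in the resistant line / IC50 in the parental sensitive line.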

In the case of `[2H]C([2H])([2H])c1nc(N(C)c2ccc([Se]C#N)cc2)c2ccccc2n1`, the 50% inhibitory concentration (IC50) (usually the concentration at which inhibition is half-maximal) in the assay on A549 was 7 nM; in the assay with HCT-116, 10 nM; with HepG2, 21 nM; in the assay with MDA-MB-231 it was 11 nM; in the assay on LoVo, 14 nM; with RKO, 11 nM.

Turning to `C[Se]c1ccc(N(C)c2nc(C3CC3)nc3ccccc23)cc1`, the half-maximal inhibitory concentration (IC50) is 13 nM in the assay with A549; 15 nM in the assay on HCT-116; 32 nM in the assay with HepG2; 18 nM in the assay on MDA-MB-231; 11 nM in the assay on LoVo; 21 nM in the assay on RKO.

Consider `COc1ccc(N(C)c2nc(C)nc3ccccc23)cc1OCC[Se]C#N`, for which the half-maximal inhibitory concentration (IC50) with A549 was 13 nM; with HCT-116, 18 nM; in the assay on HepG2 it was 14 nM; in the assay on MDA-MB-231, 13 nM; in the assay on LoVo, 19 nM; with RKO, 27 nM.

As for `COc1ccc(N(C)c2nc(C)nc3ccccc23)cc1OCCCCCC[Se]C#N`, the IC50 in the assay on A549 worked out at 5520 nM; in the assay on HCT-116, 6180 nM; in the assay on HepG2, 4890 nM; in the assay with MDA-MB-231, 3550 nM; with LoVo it was 8580 nM; in the assay with RKO it was 1540 nM.

As for `CN(c1ccc([Se]C#N)cc1)c1nc(C2CC2)nc2ccccc12`, the IC50 is 12 nM in the assay on A549; 62 nM in the assay with HCT-116; 41 nM in the assay on HepG2; 29 nM in the assay on MDA-MB-231; 11 nM with LoVo; 51 nM with RKO.

Turning to `COc1ccc(N(C)c2nc(C)nc3ccccc23)cc1C(=O)OCCCCC[Se]C#N`, the IC50 with A549 was 592 nM; in the assay on HCT-116 it was 551 nM; in the assay with HepG2, 667 nM; with MDA-MB-231 it was 851 nM; in the assay with LoVo, 714 nM; with RKO, 356 nM.

As to `Cc1nc(N(C)c2ccc([Se]C#N)c(F)c2)c2ccccc2n1`, the IC50 in the assay with A549 stood at 4 nM; in the assay on HCT-116 it was 20 nM; in the assay with HepG2 it was 37 nM; in the assay with MDA-MB-231, 6 nM; with LoVo it was 13 nM; with RKO it was 8 nM.

For the compound `COc1ccc(N(C)c2nc(C)nc3ccccc23)cc1C[Se]C#N`, the IC50 in the assay with A549 turned out to be 98 nM; with HCT-116, 113 nM; in the assay on HepG2, 1110 nM; with MDA-MB-231, 153 nM; with LoVo it was 277 nM; in the assay with RKO, 316 nM.

Take `COc1ccc(N(C)c2nc(C)nc3ccccc23)cc1C(=O)NCC[Se]C#N`: the IC50 with A549 was 187 nM; with HCT-116, 313 nM; with HepG2 it was 179 nM; in the assay on MDA-MB-231, 1250 nM; in the assay with LoVo, 561 nM; in the assay with RKO, 1170 nM.

As for `COc1ccc(N(C)c2nc(C)nc3ccccc23)cc1OCCC[Se]C#N`, the IC50 is 382 nM in the assay on A549; 852 nM in the assay with HCT-116; 1040 nM in the assay with HepG2; 815 nM in the assay on MDA-MB-231; 921 nM with LoVo; 799 nM in the assay with RKO.

As to `COc1ccc(N(C)c2nc(C)nc3ccccc23)cc1C(=O)OCCC[Se]C#N`, the IC50 in the assay with A549 is 250 nM; in the assay with HCT-116 it was 720 nM; with HepG2, 340 nM; in the assay on MDA-MB-231 it was 1180 nM; in the assay on LoVo it was 854 nM; with RKO, 1140 nM.

In the case of `COc1ccc(/C=C\c2cc(OC)c(OC)c(OC)c2)cc1O` [COMBRETASTATIN A4], the results for the IC50 (in the assay on HepG2; in the assay with A549/CDDP; in assay [1]) were 9 nM, 17 nM and 27 nM, respectively.

In the case of `COc1ccc(N(C)c2nc(C)nc3ccccc23)cc1OCCN`, the 50% inhibitory concentration (IC50) in the assay on A549 worked out at 122 nM; in the assay on HCT-116, 198 nM; in the assay on HepG2 it was 343 nM; with MDA-MB-231, 682 nM; in the assay on LoVo it was 421 nM; in the assay with RKO, 343 nM.

As for `Cc1nc(N(C)c2ccc([Se]C#N)c(C)c2)c2ccccc2n1`, the half-inhibitory concentration (IC50) in the assay with A549 came out at 8 nM; in the assay with HCT-116, 13 nM; in the assay with HepG2, 9 nM; in the assay with MDA-MB-231, 16 nM; in the assay with LoVo, 19 nM; with RKO, 17 nM.

Turning to `COc1ccc(N(C)c2nc(C)nc3ccccc23)cc1[Se]C`, the half-inhibitory concentration (IC50) came to 11 nM in the assay on A549; 28 nM in the assay with HCT-116; 17 nM in the assay on HepG2; 10 nM with MDA-MB-231; 3 nM with LoVo; 11 nM in the assay on RKO.

For `COc1ccc(N(C)c2nc(C)nc3ccccc23)cc1C(=O)OCCCC[Se]C#N`, the IC50 with A549 is 155 nM; with HCT-116 it was 662 nM; in the assay on HepG2, 975 nM; in the assay with MDA-MB-231 it was 554 nM; with LoVo it was 1080 nM; with RKO, 1020 nM.

`[2H]C([2H])([2H])c1nc(N(C)c2ccc([Se]C)cc2)c2ccccc2n1`: the 50% inhibitory concentration (IC50) amounted to 3 nM in the assay on A549; 3 nM in the assay on HCT-116; 5 nM in the assay on HepG2; 9 nM in the assay on MDA-MB-231; 5 nM in the assay with LoVo; 8 nM in the assay on RKO.

Consider `COc1ccc(N(C)c2nc(C)nc3ccccc23)cc1OCCCC[Se]C#N`, for which the half-inhibitory concentration (IC50) in the assay with A549 is 1200 nM; in the assay with HCT-116, 512 nM; in the assay with HepG2, 6460 nM; with MDA-MB-231, 1350 nM; with LoVo, 882 nM; with RKO it was 1360 nM.

Take `Cc1nc(N(C)c2ccc(OCC[Se]C#N)cc2)c2ccccc2n1`: the IC50 in the assay on A549 stood at 893 nM; in the assay on HCT-116, 2290 nM; with HepG2, 1680 nM; in the assay with MDA-MB-231, 317 nM; in the assay with LoVo, 547 nM; with RKO, 652 nM.

On to `COc1ccc(N(C)c2nc(C)nc3ccccc23)cc1C(=O)OCCCCCC[Se]C#N`, for which the IC50 in the assay with A549 turned out to be 488 nM; in the assay on HCT-116, 1990 nM; with HepG2, 2650 nM; in the assay on MDA-MB-231, 2210 nM; in the assay with LoVo, 1050 nM; in the assay with RKO, 1990 nM.

On to `COc1cccc2c1C(=O)c1c(O)c3c(c(O)c1C2=O)C[C@@](O)(C(=O)CO)C[C@@H]3O[C@H]1C[C@H](N)[C@H](O)[C@H](C)O1` [DOXORUBICIN], for which the 50% inhibitory concentration (IC50) is 2900 nM with A549, 1890 nM in the assay on HepG2, 4590 nM in the assay with A549/CDDP and above 10000 nM in [1]. Besides, in [2], the “Ratio IC50” value is on record as 1.58.

Take `C[Se]c1ccc(N(C)c2nc(C)nc3ccccc23)cc1Cl`: the half-inhibitory concentration (IC50) was 2 nM with A549; 5 nM in the assay on HCT-116; 4 nM in the assay with HepG2; 7 nM in the assay with MDA-MB-231; 3 nM with LoVo; 4 nM in the assay with RKO.

`COc1ccc(N(C)c2nc(C)nc3ccccc23)cc1C(=O)OCC[Se]C#N`: the IC50 with A549 amounted to 353 nM; in the assay with HCT-116 it was 951 nM; in the assay with HepG2, 890 nM; with MDA-MB-231, 1480 nM; in the assay with LoVo, 2960 nM; in the assay on RKO it was 2390 nM.

For `COc1ccc(N(C)c2nc(C)nc3ccccc23)cc1OCCCCC[Se]C#N`, the IC50 in the assay on A549 is 2440 nM; in the assay with HCT-116, 256 nM; in the assay on HepG2, 5210 nM; in the assay on MDA-MB-231 it was 4410 nM; in the assay on LoVo, 5210 nM; with RKO, 3560 nM.

Turning to `C[Se]c1ccc(N(C)c2nc(C)nc3ccccc23)cc1C`, the half-inhibitory concentration (IC50) with A549 stood at 2 nM; in the assay on HCT-116 it was 3 nM; in the assay on HepG2, 6 nM; with MDA-MB-231, 7 nM; in the assay with LoVo it was 9 nM; with RKO, 8 nM.

In the case of `Cc1nc(N(C)c2ccc([Se]C#N)c(Cl)c2)c2ccccc2n1`, the IC50 in the assay on A549 was 7 nM; in the assay with HCT-116, 12 nM; in the assay with HepG2 it was 12 nM; with MDA-MB-231, 9 nM; with LoVo, 12 nM; in the assay on RKO, 11 nM.

In the case of `COc1ccc(N(C)c2nc(C)nc3ccccc23)cc1[Se]C#N`, the 50% inhibitory concentration (IC50) in the assay on A549 turned out to be 49 nM; in the assay on HCT-116, 34 nM; with HepG2, 59 nM; in the assay on MDA-MB-231, 52 nM; in the assay with LoVo, 73 nM; in the assay with RKO, 47 nM.
